Test results: ChEMBL document CHEMBL2069233, “New hypotheses for the binding mode of 4- and 7-substituted indazoles in the active site of neuronal nitric oxide synthase” (Bioorg Med Chem, 2012)

Legend:
Nitric oxide synthase 1 = Nitric oxide synthase 1 (Rattus norvegicus, UniProt P29476); assay: Inhibition of nNOS in rat cerebellum homogenates assessed as reduction in conversion of L-[3H]arginine to L-[3H]citrulline; assay type: tissue-based
Summary of the method: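 Rat cerebellum homogenate as nNOS source; L-[3H]arginine to L-[3H]citrulline conversion with 1 mM CaCl2, 200 μM β-NADPH, 0.88 μM L-arginine plus 0.12 μM L-[3H]arginine, 15 min at 37 °C. Compounds in DMSO 0.4%, tested at 0.01, 0.1, 1, 10 and 100 μM. IC50 taken from inhibition curves, mean ± sem over 3–7 experiments.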

[1] = molecular target: Nitric oxide synthase 1 (Rattus norvegicus) (UniProt P29476); assay: Inhibition of nNOS in rat cerebellum homogenates assessed as reduction in conversion of L-[3H]arginine to L-[3H]citrulline at 100 uM; assay type: tissue-based
Nitric oxide synthase 1 (Rattus norvegicus), sequence (P29476 whole entry): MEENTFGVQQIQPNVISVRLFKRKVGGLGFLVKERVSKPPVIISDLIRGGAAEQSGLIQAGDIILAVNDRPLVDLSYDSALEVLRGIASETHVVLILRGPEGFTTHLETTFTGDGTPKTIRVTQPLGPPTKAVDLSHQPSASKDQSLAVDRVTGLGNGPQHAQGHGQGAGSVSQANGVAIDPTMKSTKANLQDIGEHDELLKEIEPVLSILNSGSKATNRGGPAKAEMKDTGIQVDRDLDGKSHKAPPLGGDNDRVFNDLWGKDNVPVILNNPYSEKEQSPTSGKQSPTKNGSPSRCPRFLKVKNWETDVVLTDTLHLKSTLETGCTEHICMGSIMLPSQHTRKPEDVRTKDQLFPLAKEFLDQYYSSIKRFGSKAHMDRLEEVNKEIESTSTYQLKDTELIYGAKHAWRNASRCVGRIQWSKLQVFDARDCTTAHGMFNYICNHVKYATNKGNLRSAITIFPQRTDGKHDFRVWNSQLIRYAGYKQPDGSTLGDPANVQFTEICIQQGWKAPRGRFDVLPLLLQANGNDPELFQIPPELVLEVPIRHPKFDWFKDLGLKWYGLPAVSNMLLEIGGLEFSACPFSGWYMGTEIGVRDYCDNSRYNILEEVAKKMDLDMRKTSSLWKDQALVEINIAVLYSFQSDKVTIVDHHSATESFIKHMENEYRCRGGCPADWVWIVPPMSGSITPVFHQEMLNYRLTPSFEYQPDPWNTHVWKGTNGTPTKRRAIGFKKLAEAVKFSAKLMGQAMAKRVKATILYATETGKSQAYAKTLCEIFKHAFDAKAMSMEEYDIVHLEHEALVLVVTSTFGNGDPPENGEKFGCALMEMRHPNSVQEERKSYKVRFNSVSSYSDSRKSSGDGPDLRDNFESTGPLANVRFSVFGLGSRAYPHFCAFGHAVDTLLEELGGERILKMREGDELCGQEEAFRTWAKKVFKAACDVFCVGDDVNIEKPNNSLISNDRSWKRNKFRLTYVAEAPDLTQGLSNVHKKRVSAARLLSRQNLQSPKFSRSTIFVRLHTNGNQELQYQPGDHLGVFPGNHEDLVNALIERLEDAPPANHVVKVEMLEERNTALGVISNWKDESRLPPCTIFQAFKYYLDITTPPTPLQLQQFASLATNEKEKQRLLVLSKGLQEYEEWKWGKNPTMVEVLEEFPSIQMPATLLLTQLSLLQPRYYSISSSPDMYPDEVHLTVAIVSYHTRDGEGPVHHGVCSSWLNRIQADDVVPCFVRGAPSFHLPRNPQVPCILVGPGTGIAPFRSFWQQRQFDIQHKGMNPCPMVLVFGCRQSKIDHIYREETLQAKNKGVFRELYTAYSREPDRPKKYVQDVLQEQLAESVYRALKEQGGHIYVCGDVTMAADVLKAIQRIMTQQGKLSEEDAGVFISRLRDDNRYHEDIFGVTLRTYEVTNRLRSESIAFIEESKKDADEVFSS

Nitric oxide synthase 1, sequence (P29476 whole entry): as above

| SMILES | IC50 (Nitric oxide synthase 1) | inhibition [1] |
| --- | --- | --- |
| CCn1cc2c(Br)cccc2n1 | > 100 µM | 0% |
| N#Cc1cccc2[nH]ncc12 | 42.5 µM | 63% |
| CCn1ncc2c(Br)cccc21 | 72.5 µM | 61% |
| Cn1cc2c(Br)cccc2n1 | > 100 µM | 19% |

More lines, now with the values ahead:

| IC50 (Nitric oxide synthase 1) | inhibition [1] | SMILES |
| --- | --- | --- |
| 10.6 µM | 86% | Cn1ncc2c([N+](=O)[O-])cccc21 |
| > 100 µM | 34% | CCn1cc2c([N+](=O)[O-])cccc2n1 |
| 51.7 µM | 67% | CCn1ncc2c([N+](=O)[O-])cccc21 |
| 28.2 µM | 75% | Cn1ncc2c(Br)cccc21 |
| > 100 µM | 34% | Cn1cc2c([N+](=O)[O-])cccc2n1 |
